Measured values: paper PMC2441798 (Nucleic Acids Research, 2008)
Each block holds one compound with its values, some of them ahead of it. Peptide text beside a SMILES is read from it.

How the values were obtained:
[1] = test system: PlcRIV; experiment: plcA'-lacZ β-galactosidase assay in 407; type: cell-based, Bacillus thuringiensis; conditions: 2 µM peptide, 1 h
Method in brief: (§1)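 Reporter strain 407 (plcA′Z ΔplcR–papR), carrying plcR on plasmid pHT304 under its own promoter, grown in LB without antibiotics at 37°C with vigorous shaking to stationary-phase onset T0 (OD600 3 ± 0.3). Cultures split into 12 ml fractions. Cognate synthetic PapR penta- or heptapeptide added at 2 µM final, then 1 h incubation. 2 ml pelleted for β-galactosidase assay. Each assay run at least three times.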

[2] = target: T1, PlcR (Bacillus thuringiensis, UniProt Q45782); experiment: Steady-state fluorescence anisotropy binding titrations
T1 sequence (Q45782 1-285): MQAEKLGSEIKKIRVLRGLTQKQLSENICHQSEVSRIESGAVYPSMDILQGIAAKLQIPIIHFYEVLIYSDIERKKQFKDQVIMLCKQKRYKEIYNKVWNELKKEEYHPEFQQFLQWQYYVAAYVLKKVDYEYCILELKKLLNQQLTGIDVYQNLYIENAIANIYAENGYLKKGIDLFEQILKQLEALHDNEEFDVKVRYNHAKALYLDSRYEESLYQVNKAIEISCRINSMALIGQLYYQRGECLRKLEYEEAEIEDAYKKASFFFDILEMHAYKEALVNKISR

[3] = test system: PlcRI'III; experiment: plcA'-lacZ β-galactosidase assay, chimeric PlcRI'III; type: cell-based, Bacillus thuringiensis; conditions: 2 µM heptapeptide, 1 h, PlcRI'III chimera
Method in brief: (§2)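 Reporter strain Bacillus 407 (plcA′Z ΔplcR–papR), which carries a plcA promoter–lacZ fusion, was complemented with pHT304-based plasmids carrying modified plcR genes under their own promoter. Cultures were grown in LB without antibiotics at 37°C with vigorous shaking to stationary-phase onset (OD600 3 ± 0.3), then split into 12 ml fractions. Synthetic peptide was added to 2 µM final for 1 h. β-galactosidase was assayed on 2 ml pellets, with at least three repeats.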

[4] = test system: PlcRIII; experiment: plcA'-lacZ β-galactosidase assay in 407; type: cell-based, Bacillus thuringiensis; conditions: 2 µM peptide, 1 h
Method in brief: as §1

[5] = test system: PlcRII; experiment: plcA'-lacZ β-galactosidase assay in 407; type: cell-based, Bacillus thuringiensis; conditions: 2 µM peptide, 1 h
Method in brief: as §1

[6] = test system: PlcRI'II; experiment: plcA'-lacZ β-galactosidase assay, chimeric PlcRI'II; type: cell-based, Bacillus thuringiensis; conditions: 2 µM heptapeptide, 1 h, PlcRI'II chimera
Method in brief: as §2

[7] = test system: PlcRA278K; experiment: plcA'-lacZ β-galactosidase assay, PlcRA278K mutant; type: cell-based, Bacillus thuringiensis; conditions: 2 µM heptapeptide, 1 h; similar to PlcRI'II response
Method in brief: as §2

Compound: NELPFEF
activation of PlcRI'III (in words) [3]: partly restores

Compound: CC(C)C[C@H](NC(=O)[C@H](CC(=O)O)NC(=O)[C@H](C)N)C(=O)N1CCC[C@H]1C(=O)N[C@@H](Cc1ccccc1)C(=O)N[C@@H](CCC(=O)O)C(=O)N[C@@H](Cc1ccccc1)C(=O)O [ADLPFEF] (H-ADLPFEF-OH)
Kd [2]: 25 µM

Compound: SDMPFEF
activation of plcA'lacZ expression (in words) [5]: activated
activation greater than that of wild-type PlcRI by PapRI [6]: about 2 fold
activation less than that of PlcRII by PapRII [6]: 2 fold
activation of PlcRA278K (in words) [7]: activated

Compound: NEVPFEF
activation of plcA'lacZ expression (in words) [4]: activated
activation of PlcRI'III (in words) [3]: not activated

The remaining lines, values ahead:

activation of plcA'lacZ expression (in words) [1]: activated
Compound: SDLPFEH

Kd [2]: 41 µM
Compound: CC(C)C[C@H](N)C(=O)N1CCC[C@H]1C(=O)N[C@@H](Cc1ccccc1)C(=O)N[C@@H](CCC(=O)O)C(=O)N[C@@H](Cc1ccccc1)C(=O)O [LPFEF] (H-LPFEF-OH)

activation of plcA'lacZ expression (in words) [1]: activated
Compound: LPFEH

activation of plcA'lacZ expression (in words) [4]: activated
Compound: VPFEF

activation of plcA'lacZ expression (in words) [5]: activated
Compound: MPFEF
